Laboratory results reported in ChEMBL document CHEMBL3779871, “4,5-Diarylisoxazol-3-carboxylic acids: A new class of leukotriene biosynthesis inhibitors potentially targeting 5-lipoxygenase-activating protein (FLAP)” (Eur J Med Chem, 2016).

Columns and labels:
[1] = target: T1, Arachidonate 5-lipoxygenase-activating protein (Homo sapiens) (UniProt P20292); test: Inhibition of FLAP in Ca+2 ionophore A23187 stimulated human neutrophils assessed as remaining 5-LO activity preincubated for 15 mins at 10 uM measured after 10 mins by RP-HPLC analysis
T1 sequence (whole entry): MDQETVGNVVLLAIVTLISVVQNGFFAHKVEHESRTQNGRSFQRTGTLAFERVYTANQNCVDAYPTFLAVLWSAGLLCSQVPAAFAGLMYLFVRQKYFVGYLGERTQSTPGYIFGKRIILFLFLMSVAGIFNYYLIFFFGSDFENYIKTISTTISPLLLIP

[2] = Acute cytotoxicity against human neutrophils assessed as cell viability measured for 30 mins by trypan blue exclusion method; format: cell-based; details: neutrophil, 0.5 h
Method in brief: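 Neutrophils isolated from healthy donor blood by dextran sedimentation and Nycoprep centrifugation, then resuspended in PBS pH 7.4 with 1 mg/ml glucose and 1 mM CaCl₂. Cells were kept 30 min at 37 °C with compound, and cell integrity was read by trypan blue exclusion on an automated counter.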

[3] = target: T2, Arachidonate 5-lipoxygenase-activating protein (Homo sapiens, UniProt P20292); test: Inhibition of FLAP in Ca+2 ionophore A23187 stimulated human neutrophils assessed as 5-LO product formation preincubated for 15 mins measured after 10 mins by RP-HPLC analysis
T2 sequence (P20292 whole entry): T1 sequence (whole entry)

[4] = target: T3, Polyunsaturated fatty acid 5-lipoxygenase (Homo sapiens, UniProt P09917); test: Inhibition of recombinant human 5-LO expressed in Escherichia coli BL21 assessed as 5-LO product formation preincubated for 15 mins followed by addition of arachidonic acid as substrate measured after 10 mins by RP-HPLC analysis
T3 sequence (P09917 whole entry): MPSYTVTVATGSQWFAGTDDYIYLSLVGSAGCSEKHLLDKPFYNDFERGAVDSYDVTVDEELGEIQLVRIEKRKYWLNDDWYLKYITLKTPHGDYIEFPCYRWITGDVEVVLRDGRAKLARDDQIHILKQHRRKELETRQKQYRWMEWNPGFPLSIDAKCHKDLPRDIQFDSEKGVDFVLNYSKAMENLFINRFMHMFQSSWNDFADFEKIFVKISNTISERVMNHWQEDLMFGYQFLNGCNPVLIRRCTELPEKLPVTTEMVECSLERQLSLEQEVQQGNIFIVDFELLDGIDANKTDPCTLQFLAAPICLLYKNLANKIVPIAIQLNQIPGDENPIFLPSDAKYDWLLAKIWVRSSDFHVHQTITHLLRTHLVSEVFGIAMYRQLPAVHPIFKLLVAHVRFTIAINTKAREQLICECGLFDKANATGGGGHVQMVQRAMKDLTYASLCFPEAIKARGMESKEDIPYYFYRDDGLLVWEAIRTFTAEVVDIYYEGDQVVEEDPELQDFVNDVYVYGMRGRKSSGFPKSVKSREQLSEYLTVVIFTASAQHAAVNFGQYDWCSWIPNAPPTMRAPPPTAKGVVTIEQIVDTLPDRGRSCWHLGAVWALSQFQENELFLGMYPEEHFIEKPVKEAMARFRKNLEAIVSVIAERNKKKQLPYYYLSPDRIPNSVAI
Method in brief: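 Semi-purified 5-LO was diluted in ice-cold PBS with 1 mM EDTA and 1 mM ATP, then held 15 min at 4 °C with compound or 0.1% DMSO. After a 30 s prewarm at 37 °C, 2 mM CaCl₂ plus 20 arachidonic acid were added for 10 min at 37 °C. The reaction was stopped with methanol, and LTB₄ all-trans isomers plus 5-H(P)ETE were read by RP-HPLC. IC₅₀ is n = 3–4 in duplicates.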

Row | SMILES | Activity [1] | IC50 [3] | IC50 [4] | Activity [2]
1 | COc1cc(OCc2ccccc2C)ccc1-c1onc(C)c1-c1ccc(Cl)cc1 | 81.3% | – | – | Non-toxic
2 | Cc1ccccc1COc1ccc(-c2onc(C)c2-c2ccc(Cl)cc2)c(O)c1 | 3% | – | – | Non-toxic
3 | CCOC(=O)c1noc(-c2ccc(OCc3ccc(C)cc3)cc2)c1-c1ccc(Cl)cc1 | 61.4% | – | – | Non-toxic
4 | CC(c1cc2ccccc2s1)N(O)C(N)=O (stereo not drawn) [ZILEUTON] | 6.7% | – | – | Non-toxic
5 | CCOC(=O)c1noc(-c2ccc(OCc3cccc(F)c3)cc2)c1-c1ccc(Cl)cc1 | 55.3% | – | – | Non-toxic
6 | Cc1ccccc1COc1ccc(-c2onc(C)c2-c2ccc(Cl)cc2)cc1 | 102% | – | – | Non-toxic
7 | CCOC(=O)c1noc(-c2ccc(OCc3ccccc3C)cc2)c1-c1ccc(Cl)cc1 | 71.9% | > 10 µM | – | Non-toxic

Second part, led by results:

Row | Activity [1] | IC50 [3] | IC50 [4] | SMILES | Activity [2]
8 | 13.1% | 1.7 µM | – | Cc1ccccc1COc1ccc(-c2onc(C(=O)O)c2-c2ccc(Cl)cc2)cc1 | Non-toxic
9 | 5.1% | 1.2 µM | – | O=C(O)c1noc(-c2ccc(OCc3ccccc3Cl)cc2)c1-c1ccc(Cl)cc1 | Non-toxic
10 | 15.7% | 1.4 µM | – | Cc1ccc(COc2ccc(-c3onc(C(=O)O)c3-c3ccc(Cl)cc3)cc2)cc1 | Non-toxic
11 | 8.4% | 4.1 µM | – | O=C(O)c1noc(-c2ccc(OCc3ccccn3)cc2)c1-c1ccc(Cl)cc1 | Non-toxic
12 | 2% | 0.24 µM | > 10 µM | O=C(O)c1noc(-c2ccc(OCc3nc4ccccc4s3)cc2)c1-c1ccc(Cl)cc1 | Non-toxic
13 | 19.6% | 1.3 µM | – | O=C(O)c1noc(-c2ccc(OCc3cccc(F)c3)cc2)c1-c1ccc(Cl)cc1 | Non-toxic
14 | 5.5% | 0.77 µM | – | O=C(O)c1noc(-c2ccc(OCc3ccccc3C(F)(F)F)cc2)c1-c1ccc(Cl)cc1 | Non-toxic
15 | 6.9% | 4.1 µM | – | N#Cc1cccc(COc2ccc(-c3onc(C(=O)O)c3-c3ccc(Cl)cc3)cc2)c1 | Non-toxic
16 | 2.7% | 0.24 µM | – | O=C(O)c1noc(-c2ccc(OCc3ccc4ccccc4n3)cc2)c1-c1ccc(Cl)cc1 | Non-toxic
